# Measurements reported in ChEMBL document CHEMBL1926509, “Discovery of pyrazolo[1,5-a]pyridines as p110α-selective PI3 kinase inhibitors” (Bioorg Med Chem, 2012).
# pIC50: −log10 of the molar value.
# Columns and labels:
# [1] = target: T1, Phosphatidylinositol 4,5-bisphosphate 3-kinase catalytic subunit delta isoform (Homo sapiens, UniProt O00329); assay: Inhibition of recombinant PI3K p110delta using L-alpha-phosphatidylinositol as substrate and [gamma33P]ATP after 60 mins by thin layer chromatographic technique
# T1 sequence (O00329 whole entry): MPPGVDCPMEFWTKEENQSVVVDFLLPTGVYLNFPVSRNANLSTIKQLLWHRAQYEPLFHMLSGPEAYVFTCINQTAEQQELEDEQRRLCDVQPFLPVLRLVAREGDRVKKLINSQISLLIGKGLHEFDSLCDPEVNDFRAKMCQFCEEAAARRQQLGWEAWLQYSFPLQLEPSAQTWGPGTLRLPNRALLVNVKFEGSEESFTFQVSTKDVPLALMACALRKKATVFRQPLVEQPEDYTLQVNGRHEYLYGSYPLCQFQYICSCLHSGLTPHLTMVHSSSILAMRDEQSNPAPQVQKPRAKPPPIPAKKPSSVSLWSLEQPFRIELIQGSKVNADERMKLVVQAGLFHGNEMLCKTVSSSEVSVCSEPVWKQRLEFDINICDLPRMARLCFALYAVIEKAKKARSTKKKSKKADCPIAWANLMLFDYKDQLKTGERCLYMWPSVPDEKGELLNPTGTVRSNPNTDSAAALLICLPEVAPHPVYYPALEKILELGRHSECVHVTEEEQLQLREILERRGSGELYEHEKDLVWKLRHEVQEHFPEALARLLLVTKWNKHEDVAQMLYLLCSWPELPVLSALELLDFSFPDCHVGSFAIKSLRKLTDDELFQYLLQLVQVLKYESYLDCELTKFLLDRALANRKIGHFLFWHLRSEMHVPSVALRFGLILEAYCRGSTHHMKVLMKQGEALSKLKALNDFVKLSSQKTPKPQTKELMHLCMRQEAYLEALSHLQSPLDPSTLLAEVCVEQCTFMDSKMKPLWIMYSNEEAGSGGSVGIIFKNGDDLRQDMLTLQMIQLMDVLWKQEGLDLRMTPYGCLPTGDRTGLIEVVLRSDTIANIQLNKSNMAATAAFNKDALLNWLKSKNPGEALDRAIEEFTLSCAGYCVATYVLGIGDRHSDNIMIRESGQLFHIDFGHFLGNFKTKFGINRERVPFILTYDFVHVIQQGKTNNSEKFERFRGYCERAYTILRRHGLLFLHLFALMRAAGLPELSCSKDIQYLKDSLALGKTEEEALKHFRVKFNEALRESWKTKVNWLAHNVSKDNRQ
# Procedure, shortened: (§1)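 In-house recombinant class Ia PI3K isoform (0.1 µg) with L-α-phosphatidylinositol substrate in lipid kinase buffer (Tris–HCl pH 7.4, NaCl, EDTA), 1% DMSO final. Started with ATP mix (5 mM MgCl₂, 100 µM ATP plus [γ-³³P]ATP), 1 h at room temperature, stopped with 1 M HCl. Lipids extracted in two steps, separated by TLC, read by phosphorimager. Nine inhibitor concentrations; IC50 averaged over two experiments.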
# [2] = target: Phosphatidylinositol 4,5-bisphosphate 3-kinase catalytic subunit alpha isoform (Homo sapiens, UniProt P42336); assay: Inhibition of recombinant PI3K p110alpha using L-alpha-phosphatidylinositol as substrate and [gamma33P]ATP after 60 mins by thin layer chromatographic technique; procedure, shortened: as §1
# Chain of Phosphatidylinositol 4,5-bisphosphate 3-kinase catalytic subunit alpha isoform (Homo sapiens, UniProt P42336) (P42336 whole entry, canonical isoform): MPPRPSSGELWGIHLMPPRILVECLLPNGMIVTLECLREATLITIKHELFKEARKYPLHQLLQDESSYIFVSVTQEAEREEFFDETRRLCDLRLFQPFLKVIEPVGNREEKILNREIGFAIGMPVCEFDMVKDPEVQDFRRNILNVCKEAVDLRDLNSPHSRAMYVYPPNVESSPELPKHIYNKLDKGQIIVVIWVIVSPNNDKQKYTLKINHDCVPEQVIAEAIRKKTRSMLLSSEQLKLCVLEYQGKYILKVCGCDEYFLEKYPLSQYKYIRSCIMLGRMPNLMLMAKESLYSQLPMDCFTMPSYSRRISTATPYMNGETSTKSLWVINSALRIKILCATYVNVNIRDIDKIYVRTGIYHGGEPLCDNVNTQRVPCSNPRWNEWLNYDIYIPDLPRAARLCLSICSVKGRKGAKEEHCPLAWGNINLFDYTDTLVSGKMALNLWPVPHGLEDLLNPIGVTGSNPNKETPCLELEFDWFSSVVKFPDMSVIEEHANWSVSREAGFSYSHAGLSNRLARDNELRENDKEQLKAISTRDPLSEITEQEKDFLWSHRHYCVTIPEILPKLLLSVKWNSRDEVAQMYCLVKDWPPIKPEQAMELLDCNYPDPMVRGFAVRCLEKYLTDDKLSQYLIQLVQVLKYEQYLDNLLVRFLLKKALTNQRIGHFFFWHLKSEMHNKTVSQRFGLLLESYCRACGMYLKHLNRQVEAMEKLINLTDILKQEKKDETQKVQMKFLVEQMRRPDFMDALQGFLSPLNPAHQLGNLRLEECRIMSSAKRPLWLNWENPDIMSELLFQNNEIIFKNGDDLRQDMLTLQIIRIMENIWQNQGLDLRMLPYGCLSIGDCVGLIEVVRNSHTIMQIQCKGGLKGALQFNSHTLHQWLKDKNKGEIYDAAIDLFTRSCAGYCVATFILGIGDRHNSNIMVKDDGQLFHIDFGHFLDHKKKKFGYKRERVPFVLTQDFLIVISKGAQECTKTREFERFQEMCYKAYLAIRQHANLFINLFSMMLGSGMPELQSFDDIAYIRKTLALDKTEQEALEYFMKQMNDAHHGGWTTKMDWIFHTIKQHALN
# [3] = target: T2, Phosphatidylinositol 4,5-bisphosphate 3-kinase catalytic subunit alpha isoform (Homo sapiens, UniProt P42336, H1047R); assay: Inhibition of PI3K […] H1047R mutant-mediated PKB phosphorylation at Thr308 in human HCT116 cells after 15 mins by immunoblot analysis; assay type: cell-based, HCT-116
# T2 sequence (P42336 whole entry H1047R, canonical isoform): as the sequence (P42336 whole entry, canonical isoform) above, with H1047R counted along it
# Procedure, shortened: (§2)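 HCT-116 cells in MEM alpha with 10% FBS and penicillin/streptomycin were seeded, grown 1 day, then serum-starved overnight. They were exposed to a range of inhibitor concentrations in DMSO (0.1% final) for 15 min, then stimulated with 500 nM insulin for 5 min. Phospho-PKB (Ser473 or Thr308) was detected by immunoblotting.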
# [4] = target: T2, Phosphatidylinositol 4,5-bisphosphate 3-kinase catalytic subunit alpha isoform; assay: Inhibition of PI3K […] H1047R mutant-mediated PKB phosphorylation at Ser473 in human HCT116 cells after 15 mins by immunoblot analysis; assay type: cell-based, HCT-116; procedure, shortened: as §2
structure (smiles),measurement,setting,value
Cc1ccc([N+](=O)[O-])cc1S(=O)(=O)N(C)/N=C/c1cnn2ccc(C#N)cc12,pIC50,[1],7.31
same,pIC50,[2],9.05
same,pIC50,[3],7.59
same,pIC50,[4],7.64
